The source of these data is ChEMBL document CHEMBL5712897, “EZH2 inhibits autophagic cell death of aortic vascular smooth muscle cells to affect aortic dissection” (2018).

Assay [1] has as its target Histone-lysine N-methyltransferase EZH2 (Mus musculus) (UniProt Q61188). Put plainly: Inhibition of EZH2 in mouse MOVAS cells assessed as reduction in cell count at 5 uM measured after 48 hrs in presence of MEK1 inhibitor PD98059 by light microscopy. It is filed as cell-based. The method in brief: (§1)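 Mouse MOVAS VSMCs imaged by light microscopy after 48 h of the indicated treatments (scale bar 200 μm). Lentivirally modified cells were selected with puromycin 2 μg/ml after 48 h infection. Treatments were inhibitor 5 μM, DMSO vehicle, or PD98059 50 μM.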

Assay [2] shares this target. Kind of assay: Inhibition of EZH2 in mouse MOVAS cells assessed as reduction in cell number at 5 uM measured at 24 hrs by cell counting method. Format: cell-based. The method in brief: (§2)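 MOVAS cells serum-starved 12 h in DMEM/high glucose, then 2×10^5 cells seeded in six-well plates in medium with 10% FBS. Trypsinized at 12, 24, 36 and 48 h and counted by a single blinded observer. Three replicate wells (n = 3); mean ± SD, two-tailed t-test.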

For assay [3] the target is unchanged. Put plainly: Inhibition of EZH2 in mouse VSMC cells assessed as reduction in cell count at 5 uM for 24 hrs by light microscopic analysis. It is filed as cell-based. Particulars: MOVAS.
For assay [4] the target is unchanged. Kind of assay: Inhibition of EZH2 in mouse MOVAS cells assessed as cell injury at 5 uM measured after 48 hrs by LDH release assay. It is filed as cell-based. The method in brief:
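Mouse MOVAS VSMCs exposed to inhibitor for 48 h. Cell injury quantified as percentage of injured cells from released LDH using a cytotoxicity LDH kit. n = 6; mean ± SD versus DMSO, two-tailed t-test.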
A general note: LDH leaks from cells whose membrane has failed.

Assay [5] has the same target. Kind of assay: Inhibition of EZH2 in mouse MOVAS cells transfected with shATG7 assessed as reduction in cell count at 5 uM measured up to 48 hrs by cell counting method. Format: cell-based. Put shortly:
as §2

For assay [6] the target is unchanged. Kind of assay: Inhibition of EZH2 in mouse MOVAS cells transfected with shATG7 assessed as reduction in cell count at 5 uM measured after 48 hrs by light microscopy. It is filed as cell-based. The method in brief: as §1
The target is the same in assay [7]. Put plainly: Inhibition of EZH2 in mouse MOVAS cells over-expressing AKT assessed as reduction in H3K27me2 level at 5 uM measured after 24 hrs by Western blot analysis. It is filed as cell-based. Put shortly:
(§3)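 Total protein from MOVAS cells extracted in RIPA buffer. 20 μg per lane resolved by SDS-PAGE and transferred to PVDF. Blocked in 5% non-fat milk, primary antibody overnight at 4 °C, then peroxidase-conjugated secondary and chemiluminescence imaging. Normalized to GAPDH or β-actin loading control. n = 4; mean ± SD versus DMSO, two-tailed t-test.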
For orientation: Immunoblotting shows a protein as a band on a membrane.

Assay [8] relates to MOVAS. Put plainly: Cell cycle arrest in mouse MOVAS cells assessed as effect on S-phase cell population at 5 uM by flow cytometry. It is filed as functional, cell-based. Put shortly:
(§4)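 MOVAS mouse aortic SMCs (about 2–5×10^6) harvested by trypsin, washed twice in PBS, fixed overnight at 4 °C in cold 70% ethanol, then stained 2 h in the dark with RNase A (0.3 mg) and propidium iodide (0.015 mg). Cell-cycle phase distribution read by flow cytometry. Data are mean ± SD, compared by two-tailed t-test.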

In assay [9] the target is Histone-lysine N-methyltransferase EZH2 (Mus musculus) (UniProt Q61188). Put plainly: Inhibition of EZH2 in mouse MOVAS cells over-expressing AKT assessed as reduction in cell count at 5 uM by cell counting method. Format: cell-based. Put shortly:
as §2

Assay [10] has as its system MOVAS. Kind of assay: Cell cycle arrest in mouse MOVAS cells assessed as effect on G0/G1-phase cell population at 5 uM by flow cytometry. Format: functional, cell-based. The method in brief: as §4
(Flow cytometry measures light scatter and fluorescence of single cells or particles in a stream.)

Assay [11] has as its target Histone-lysine N-methyltransferase EZH2 (Mus musculus) (UniProt Q61188). Put plainly: Inhibition of EZH2 in mouse MOVAS cells assessed as increase in ATG5 expression at 5 uM measured after 24 hrs by Western blot analysis. Format: cell-based. The method in brief: as §3
Assay [12] shares this target. Kind of assay: Inhibition of EZH2 in mouse MOVAS cells assessed as effect on S6 phosphorylation at 5 uM measured after 24 hrs by Western blot analysis. Format: cell-based. The method in brief: as §3
A short description of assay [13]: Induction of apoptosis in mouse MOVAS cells assessed as late apoptotic cells at 5 uM by flow cytometry. It is filed as functional. The method in brief: (§5)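 Trypsinized MOVAS cells stained with a PE Annexin V apoptosis detection kit and analysed by flow cytometry, which separated early and late apoptotic populations. Mean ± SD; two-tailed Student's t-test.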
Assay [14] concerns the target Histone-lysine N-methyltransferase EZH2 (Mus musculus) (UniProt Q61188). Kind of assay: Inhibition of EZH2 in mouse MOVAS cells assessed as effect on mTOR phosphorylation at 5 uM measured after 24 hrs by Western blot analysis. It is filed as cell-based. The method in brief:
as §3

For assay [15] the target is unchanged. Put plainly: Inhibition of EZH2 in mouse MOVAS cells over-expressing AKT assessed as reduction in H3K27me3 level at 5 uM measured after 24 hrs by Western blot analysis. Format: cell-based. Put shortly:
as §3

Assay [16] has the same target. Put plainly: Inhibition of EZH2 in mouse MOVAS cells transfected with shATG5 assessed as increase in LC3-II expression at 5 uM by Western blot analysis. It is filed as cell-based. Put shortly:
as §3

The target is the same in assay [17]. Kind of assay: Inhibition of EZH2 in mouse MOVAS cells assessed as reduction in H3K27me3 level at 5 uM measured after 24 hrs by Western blot analysis. It is filed as cell-based. Put shortly:
as §3

The target is the same in assay [18]. Kind of assay: Inhibition of EZH2 in mouse MOVAS cells assessed as elevation of LC3-II expression at 5 uM in presence of chloroquine by Western blot analysis. It is filed as cell-based. The method in brief: as §3
Assay [19] shares this target. Put plainly: Inhibition of EZH2 in mouse MOVAS cells assessed as increase in ERK1/2 phosphorylation at 5 uM measured after 6 hrs in presence of MEK1 inhibitor PD98059 by Western blot analysis. Format: cell-based. Put shortly: as §3
The subject of assay [20] is MOVAS. Put plainly: Cell cycle arrest in mouse MOVAS cells assessed as effect on G2/M-phase cell population at 5 uM by flow cytometry. Format: functional, cell-based. The method in brief: as §4
Assay [21] deals with Histone-lysine N-methyltransferase EZH2 (Mus musculus) (UniProt Q61188). Put plainly: Inhibition of EZH2 in mouse MOVAS cells assessed as elevation of LC3-II expression at 5 uM in presence of chloroquine and rapamycin by Western blot analysis. It is filed as cell-based. Put shortly:
as §3

For assay [22] the target is unchanged. Kind of assay: Inhibition of EZH2 in mouse MOVAS cells transfected with shATG5 assessed as reduction in cell count at 5 uM measured after 48 hrs by light microscopy. It is filed as cell-based. The method in brief: as §1
The target is the same in assay [23]. Kind of assay: Inhibition of EZH2 in mouse MOVAS cells transfected with shATG7 assessed as increase in LC3-II expression at 5 uM by Western blot analysis. Format: cell-based. The method in brief: as §3
Assay [24] shares this target. Kind of assay: Inhibition of EZH2 in mouse MOVAS cells assessed as effect on AMPKalpha phosphorylation at 5 uM measured after 24 hrs by Western blot analysis. Format: cell-based. Put shortly:
as §3

For assay [25] the target is unchanged. Put plainly: Inhibition of EZH2 in mouse MOVAS cells over-expressing AKT assessed as reduction in cell count at 5 uM by light microscopy. Format: cell-based. The method in brief: as §1
The nature of assay [26]: Induction of apoptosis in mouse MOVAS cells assessed as early apoptotic cells at 5 uM by flow cytometry. It is filed as functional. Put shortly:
as §5

The target of assay [27] is Histone-lysine N-methyltransferase EZH2 (Mus musculus) (UniProt Q61188). Kind of assay: Inhibition of EZH2 in mouse MOVAS cells assessed as increase in ATG7 expression at 5 uM measured after 24 hrs by Western blot analysis. It is filed as cell-based. The method in brief: as §3
Assay [28] has the same target. Kind of assay: Inhibition of EZH2 in mouse MOVAS cells assessed as increase in ERK1/2 phosphorylation at 5 uM measured after 6 hrs by Western blot analysis. It is filed as cell-based. Put shortly:
as §3

For assay [29] the target is unchanged. Put plainly: Inhibition of EZH2 in mouse MOVAS cells assessed as reduction in AKT phosphorylation at 5 uM measured after 24 hrs by Western blot analysis. It is filed as cell-based. The method in brief:
as §3

Assay [30] has the same target. Put plainly: Inhibition of EZH2 in mouse MOVAS cells assessed as reduction in cell count at 5 uM measured after 48 hrs in presence of MEK1 inhibitor PD98059 by cell counting method. It is filed as cell-based. The method in brief:
as §2

For assay [31] the target is unchanged. Kind of assay: Inhibition of EZH2 in mouse MOVAS cells assessed as reduction in H3K27me2 level at 5 uM measured after 24 hrs by Western blot analysis. It is filed as cell-based. Put shortly:
as §3

The target is the same in assay [32]. Put plainly: Inhibition of EZH2 in mouse MOVAS cells over-expressing AKT assessed as increase in LC3-II expression at 5 uM measured after 24 hrs by Western blot analysis. It is filed as cell-based. Put shortly: as §3
Assay [33] shares this target. Kind of assay: Inhibition of EZH2 in mouse MOVAS cells assessed as increase in LC3-II accumulation at 5 uM measured after 24 hrs in presence of MEK1 inhibitor PD98059 by Western blot analysis. Format: cell-based. The method in brief:
as §3

For assay [34] the target is unchanged. Kind of assay: Inhibition of EZH2 in mouse MOVAS cells assessed as elevation of LC3-II expression at 5 uM by Western blot analysis. Format: cell-based. Put shortly:
as §3

Assay [35] has the same target. Put plainly: Inhibition of EZH2 in mouse MOVAS cells assessed as appearance of double-membraned vacuole containing fragments of cytoplasmic component in presence of rapamycin by transmission electron microscopy. It is filed as cell-based. The method in brief: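 MOVAS cells treated with inhibitor or lentivirus, with rapamycin at 150 nM. Fixed in cold 2.5% glutaraldehyde for 30 min, then further fixed overnight at 4 °C, dehydrated in ethanol and acetone, and embedded in epoxy resin. 60-nm sections stained with uranyl acetate and lead citrate and imaged by TEM for double-membraned autophagic vacuoles.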

Assay [36] has the same target. Kind of assay: Inhibition of EZH2 in mouse MOVAS cells transfected with shATG5 assessed as reduction in cell count at 5 uM measured up to 48 hrs by cell counting method. Format: cell-based. The method in brief: as §2
A short description of assay [37]: Induction of apoptosis in mouse MOVAS cells assessed as early apoptotic cells by flow cytometry. It is filed as functional. Put shortly: as §5
Assay [38] deals with MOVAS. Put plainly: Cell cycle arrest in mouse MOVAS cells assessed as effect on G2/M-phase cell population by flow cytometry. Format: functional, cell-based. Put shortly:
as §4

For assay [39], the system named is MOVAS. Put plainly: Cell cycle arrest in mouse MOVAS cells assessed as effect on G0/G1-phase cell population by flow cytometry. It is filed as functional, cell-based. The method in brief:
as §4

Assay [40] is described as follows: Induction of apoptosis in mouse MOVAS cells assessed as late apoptotic cells by flow cytometry. It is filed as functional. Put shortly:
as §5

Assay [41] deals with MOVAS. Kind of assay: Cell cycle arrest in mouse MOVAS cells assessed as effect on S-phase cell population by flow cytometry. Format: functional, cell-based. The method in brief: as §4

The source made the active and inactive calls. The calls are words filed in the database; no cut-off is given here.

Histone-lysine N-methyltransferase EZH2 (Mus musculus), sequence (Q61188 whole entry): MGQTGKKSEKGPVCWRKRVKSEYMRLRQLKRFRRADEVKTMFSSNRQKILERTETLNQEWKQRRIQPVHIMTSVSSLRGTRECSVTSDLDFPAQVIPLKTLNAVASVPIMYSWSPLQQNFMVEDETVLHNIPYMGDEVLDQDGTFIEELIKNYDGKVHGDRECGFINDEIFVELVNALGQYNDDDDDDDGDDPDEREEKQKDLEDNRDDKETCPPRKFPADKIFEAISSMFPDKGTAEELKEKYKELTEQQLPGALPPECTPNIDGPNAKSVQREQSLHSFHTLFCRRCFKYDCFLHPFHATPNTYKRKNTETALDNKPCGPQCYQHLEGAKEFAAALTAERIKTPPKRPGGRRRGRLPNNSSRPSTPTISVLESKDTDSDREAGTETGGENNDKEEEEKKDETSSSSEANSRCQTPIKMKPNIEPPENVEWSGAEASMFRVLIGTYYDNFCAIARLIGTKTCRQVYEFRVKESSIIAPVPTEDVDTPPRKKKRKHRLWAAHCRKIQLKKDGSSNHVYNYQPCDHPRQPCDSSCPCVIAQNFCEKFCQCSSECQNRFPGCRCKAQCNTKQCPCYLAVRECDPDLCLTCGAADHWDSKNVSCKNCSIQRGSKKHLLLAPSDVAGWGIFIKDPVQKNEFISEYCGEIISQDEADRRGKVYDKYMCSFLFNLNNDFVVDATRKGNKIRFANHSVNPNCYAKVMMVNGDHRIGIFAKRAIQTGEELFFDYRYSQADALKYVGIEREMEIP

With `CCCc1cc(C)[nH]c(=O)c1CNC(=O)c1cc(-c2ccc(N3CCN(C(C)C)CC3)nc2)cc2c1cnn2C(C)C`, the inhibition entry in assay [1], in assay [5], in assay [6], in assay [12], in [14] and in assay [16] was “inactive” each time. The inhibition result in assay [19], in assay [22], in assay [23], in assay [24], in [30] and in assay [33] was “inactive” each time. Besides, the inhibition result in [36] was “inactive”. Besides, the inhibition result in [2], in assay [3], in assay [4], in [7], in assay [9] and in assay [11] was “Active” in each case. In addition, the inhibition entry in assay [15], in assay [17], in assay [18], in assay [21], in assay [25] and in assay [27] was “Active” in each case. The inhibition entry in assay [28], in assay [29], in [31], in assay [32], in assay [34] and in [35] was “Active” throughout. In addition, the result with MOVAS [8], in the assay with MOVAS [10] and in the assay on MOVAS [20] was inactive. Moreover, the Activity in assay [13] came to 6.11%; in assay [26], 8.67%.
With `C[S+](C)[O-]` [DIMETHYL SULFOXIDE], the Activity came to 9.76% in [37] and 5.96% in [40]. Further, the result with MOVAS [38], in the assay on MOVAS [39] and in the assay on MOVAS [41] was inactive.
